Results as given in ChEMBL document CHEMBL2375324 (Bioorg Med Chem, 2013).

Tests used:
[1] = molecular target: Bcr/Abl fusion protein (Homo sapiens, UniProt P00519); assay: Inhibition of Bcr-Abl kinase (unknown origin) after 30 mins by HTRF assay; format: protein assay
[2] = system: K562; assay: Antiproliferative activity against human K562 cells after 48 hrs by MTT assay; format: functional, cell-based; settings: K562, 48 h
Summary of the method: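 Exponentially growing K562 cells were seeded at 1 × 10⁴ cells/well and preincubated 24 h at 37 °C. They were then exposed to the compounds at various concentrations for 48 h. MTT (5 mg/mL solution) was added for 4 h at 37 °C, the supernatant was removed, and formazan was dissolved in DMSO. Absorbance was read at 490 nm, and IC₅₀ is reported in µM.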

Bcr/Abl fusion protein, sequence (P00519 whole entry, the tested form may be a part): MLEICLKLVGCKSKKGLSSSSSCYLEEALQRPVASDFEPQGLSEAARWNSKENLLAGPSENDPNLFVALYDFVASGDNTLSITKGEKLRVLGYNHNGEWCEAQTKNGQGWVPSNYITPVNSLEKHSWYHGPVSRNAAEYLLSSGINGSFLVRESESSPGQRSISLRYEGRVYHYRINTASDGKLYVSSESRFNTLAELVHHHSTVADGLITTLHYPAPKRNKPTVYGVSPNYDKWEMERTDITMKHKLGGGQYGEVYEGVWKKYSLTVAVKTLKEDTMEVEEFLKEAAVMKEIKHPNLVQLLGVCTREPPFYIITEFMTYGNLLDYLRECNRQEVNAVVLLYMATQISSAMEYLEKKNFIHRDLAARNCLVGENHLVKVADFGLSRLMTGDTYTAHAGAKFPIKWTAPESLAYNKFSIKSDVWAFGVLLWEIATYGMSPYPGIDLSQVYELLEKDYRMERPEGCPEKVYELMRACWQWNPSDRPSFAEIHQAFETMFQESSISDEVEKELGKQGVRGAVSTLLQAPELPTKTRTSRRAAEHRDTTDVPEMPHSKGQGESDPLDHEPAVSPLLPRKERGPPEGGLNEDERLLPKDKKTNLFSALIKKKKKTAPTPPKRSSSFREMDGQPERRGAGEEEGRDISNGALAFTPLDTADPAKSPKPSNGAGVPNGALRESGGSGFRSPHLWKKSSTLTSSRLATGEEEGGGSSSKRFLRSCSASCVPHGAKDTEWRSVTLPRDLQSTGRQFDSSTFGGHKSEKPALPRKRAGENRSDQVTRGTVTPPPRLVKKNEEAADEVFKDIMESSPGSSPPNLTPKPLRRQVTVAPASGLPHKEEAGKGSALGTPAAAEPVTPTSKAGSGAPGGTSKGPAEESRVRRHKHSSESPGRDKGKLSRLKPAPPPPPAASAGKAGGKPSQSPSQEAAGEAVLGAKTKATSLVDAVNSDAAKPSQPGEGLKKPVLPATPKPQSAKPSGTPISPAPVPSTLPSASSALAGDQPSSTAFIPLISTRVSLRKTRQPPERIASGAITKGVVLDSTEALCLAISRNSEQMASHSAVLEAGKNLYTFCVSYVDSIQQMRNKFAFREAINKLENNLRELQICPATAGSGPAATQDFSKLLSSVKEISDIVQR
Bcr/Abl fusion protein, sequence (P11274 whole entry, further chain, the tested form may be a part): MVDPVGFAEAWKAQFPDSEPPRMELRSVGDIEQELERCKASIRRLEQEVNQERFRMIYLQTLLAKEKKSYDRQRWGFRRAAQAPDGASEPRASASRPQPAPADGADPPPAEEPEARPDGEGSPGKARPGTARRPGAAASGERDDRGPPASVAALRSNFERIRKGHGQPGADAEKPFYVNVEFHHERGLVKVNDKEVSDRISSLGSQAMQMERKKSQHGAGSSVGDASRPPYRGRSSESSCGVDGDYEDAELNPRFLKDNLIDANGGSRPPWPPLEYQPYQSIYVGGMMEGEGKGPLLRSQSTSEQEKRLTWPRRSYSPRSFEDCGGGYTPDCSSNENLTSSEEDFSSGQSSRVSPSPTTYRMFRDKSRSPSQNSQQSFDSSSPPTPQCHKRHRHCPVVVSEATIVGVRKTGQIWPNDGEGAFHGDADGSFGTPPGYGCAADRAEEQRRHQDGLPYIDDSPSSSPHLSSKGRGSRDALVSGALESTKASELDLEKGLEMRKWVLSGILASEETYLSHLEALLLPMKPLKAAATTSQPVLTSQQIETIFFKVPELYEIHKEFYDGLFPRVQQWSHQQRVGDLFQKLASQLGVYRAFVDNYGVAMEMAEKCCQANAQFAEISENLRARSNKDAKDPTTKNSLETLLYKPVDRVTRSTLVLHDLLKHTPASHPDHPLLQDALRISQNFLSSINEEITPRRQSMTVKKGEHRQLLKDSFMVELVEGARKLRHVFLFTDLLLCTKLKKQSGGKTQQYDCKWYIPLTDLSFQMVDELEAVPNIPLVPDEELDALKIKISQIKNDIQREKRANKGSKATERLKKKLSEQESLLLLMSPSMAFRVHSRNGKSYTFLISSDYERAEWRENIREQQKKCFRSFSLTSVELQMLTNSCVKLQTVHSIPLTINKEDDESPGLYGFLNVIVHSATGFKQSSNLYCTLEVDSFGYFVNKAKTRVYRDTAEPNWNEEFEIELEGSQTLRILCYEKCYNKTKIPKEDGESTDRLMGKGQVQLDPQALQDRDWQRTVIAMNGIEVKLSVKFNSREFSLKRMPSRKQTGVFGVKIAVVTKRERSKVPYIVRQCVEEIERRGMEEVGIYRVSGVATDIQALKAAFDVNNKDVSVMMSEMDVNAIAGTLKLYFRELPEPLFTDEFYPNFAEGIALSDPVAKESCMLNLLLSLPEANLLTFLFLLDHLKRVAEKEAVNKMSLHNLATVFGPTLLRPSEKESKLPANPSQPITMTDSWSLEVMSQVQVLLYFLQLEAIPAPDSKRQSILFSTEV

| IC50 [1] | IC50 [2] | Compound |
| --- | --- | --- |
| 0.00473 µM |  | COc1ccc(C(=O)Nc2ccc(F)c(Cl)c2)cc1Nc1nccc(-c2cccnc2)n1 |
| 4.13 µM |  | COc1ccc(C(=O)Nc2cccc(C(F)(F)F)c2)cc1Nc1nccc(-c2cccnc2)n1 |
| 0.00479 µM |  | COc1ccc(C(=O)Nc2ccc(Br)cc2)cc1Nc1nccc(-c2cccnc2)n1 |
| 0.00321 µM |  | COc1ccc(C(=O)Nc2cccc(F)c2)cc1Nc1nccc(-c2cccnc2)n1 |
|  | 4.84 µM | COc1ccc(C(=O)Nc2cc(C(F)(F)F)cc(C(F)(F)F)c2)cc1Nc1nccc(-c2cccnc2)n1 |
|  | 215 µM | COc1ccc(C(=O)Nc2cc(Br)cc(C(F)(F)F)c2)cc1Nc1nccc(-c2cccnc2)n1 |
| 0.0348 µM | 237 µM | COc1ccc(C(=O)Nc2cccc(Cl)c2)cc1Nc1nccc(-c2cccnc2)n1 |
|  | 237 µM | COc1ccc(C(=O)Nc2cccc(C(C)=O)c2)cc1Nc1nccc(-c2cccnc2)n1 |
|  | 93.1 µM | COc1cccc(NC(=O)c2ccc(OC)c(Nc3nccc(-c4cccnc4)n3)c2)c1 |
| 2.75 µM | 94.5 µM | COc1ccc(C(=O)Nc2ccncc2)cc1Nc1nccc(-c2cccnc2)n1 |
| 0.00378 µM |  | COc1ccc(C(=O)Nc2ncccn2)cc1Nc1nccc(-c2cccnc2)n1 |
| 0.294 µM |  | COc1ccc(C(=O)Nc2nccs2)cc1Nc1nccc(-c2cccnc2)n1 |
| 0.00052 µM | 38.5 µM | COc1ccc(C(=O)Nc2ccc(OCCCN(C)C)cc2)cc1Nc1nccc(-c2cccnc2)n1 |
| 0.00234 µM |  | COc1ccc(C(=O)Nc2ccc(OCCN(C)C)cc2)cc1Nc1nccc(-c2cccnc2)n1 |
| 0.00148 µM |  | CCN(CC)CCOc1ccc(NC(=O)c2ccc(OC)c(Nc3nccc(-c4cccnc4)n3)c2)cc1 |
| 0.35 µM | 38.6 µM | COc1ccc(C(=O)Nc2ccc(OCCN3CCCC3)cc2)cc1Nc1nccc(-c2cccnc2)n1 |
| 1.11 µM | 5.15 µM | COc1ccc(C(=O)Nc2ccc(OCCN3CCCCC3)cc2)cc1Nc1nccc(-c2cccnc2)n1 |
| 0.0633 µM |  | COc1ccc(C(=O)Nc2ccc(OCCN3CCOCC3)cc2)cc1Nc1nccc(-c2cccnc2)n1 |
| 0.00634 µM |  | COc1ccc(C(=O)Nc2ccc(OCCCN3CCOCC3)cc2)cc1Nc1nccc(-c2cccnc2)n1 |
|  | 89.1 µM | Cc1cn(-c2cc(NC(=O)c3ccc(C)c(Nc4nccc(-c5cccnc5)n4)c3)cc(C(F)(F)F)c2)cn1 [NILOTINIB] |
